How the values were obtained:
[1] = molecular target: T1, Human immunodeficiency virus type 1 integrase (Human immunodeficiency virus 1, UniProt Q7ZJM1); assay: Inhibition of recombinant HIV-1 integrase 3'-processing activity expressed in Escherichia coli BL21(DE3) cells using 32P-labeled DNA substrate after 1 hr by densitometric analysis
Method in brief: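 Reaction run 1 h at 37 °C, then stopped with an equal volume of formamide loading buffer containing 1% SDS, 0.25% bromophenol blue and xylene cyanol. Products resolved on 16% denaturing polyacrylamide sequencing gels; dried gels imaged. Value reported as the concentration giving 50% inhibition.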

[2] = molecular target: T1, Human immunodeficiency virus type 1 integrase; assay: Inhibition of recombinant HIV-1 integrase stand transfer activity expressed in Escherichia coli BL21(DE3) cells using 32P-labeled DNA substrate after 1 hr by densitometric analysis
[3] = tested on: Human immunodeficiency virus 1; assay: Antiviral activity against HIV1 infected in human peripheral blood mononuclear cells assessed as inhibition of reverse transcriptase activity incubated for 6 days; assay type: functional, organism-based; conditions: Human immunodeficiency virus 1, 144 h
[4] = (§1) Cytotoxicity against human PBMC assessed as reduction in cell growth incubated for 5 days by CellTiter 96 AQueous One Solution cell proliferation assay; assay type: cell-based; conditions: PBMC (peripheral blood mononuclear cells)
[5] = (§2) Cytotoxicity against human CEM cells assessed as reduction in cell growth incubated for 5 days by CellTiter 96 AQueous One Solution cell proliferation assay; assay type: cell-based, CCRF-CEM; conditions: CEM (CCRF-CEM) cells
[6] = (§3) Cytotoxicity against African green monkey Vero cells assessed as reduction in cell growth incubated for 5 days by CellTiter 96 AQueous One Solution cell proliferation assay; assay type: cell-based; conditions: chlorocebus sabaeus, Vero cells
PBMC = assay: as §1; assay type: cell-based; conditions: pbmc, 120 h
CCRF-CEM = assay: as §2; assay type: cell-based; conditions: ccrf-cem, 120 h
Vero = assay: as §3; assay type: cell-based; conditions: chlorocebus sabaeus, vero, 120 h

T1 sequence (Q7ZJM1 whole entry): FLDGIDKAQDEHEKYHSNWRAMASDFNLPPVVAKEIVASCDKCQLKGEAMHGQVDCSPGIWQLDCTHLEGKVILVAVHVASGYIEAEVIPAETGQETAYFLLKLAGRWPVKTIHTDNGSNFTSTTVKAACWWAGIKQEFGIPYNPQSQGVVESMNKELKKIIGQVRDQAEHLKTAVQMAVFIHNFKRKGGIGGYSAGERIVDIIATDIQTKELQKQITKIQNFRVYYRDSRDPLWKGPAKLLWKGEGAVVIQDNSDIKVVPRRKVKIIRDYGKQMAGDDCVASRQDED

Structure (SMILES) | IC50 [1] [µM] | IC50 [2] [µM] | other results
CCOC(=O)c1c(-c2ccccc2)nc(=O)n(Cc2ccc(C(=O)/C=C(\O)C(=O)O)cc2)c1C | > 111 | 2.4 | 
CCOC(=O)c1c(-c2ccc(F)cc2)nc(=O)n(Cc2ccc(C(=O)/C=C(\O)C(=O)O)cc2)c1-c1ccccc1 | 16.6 | 2.4 | 
CCOC(=O)c1c(-c2ccc(F)cc2)nc(=O)n(Cc2ccc(C(=O)/C=C(\O)C(=O)O)cc2)c1C(C)C | 40 | 3.6 | 
CCOC(=O)c1c(-c2ccc(OC)cc2)nc(=O)n(Cc2ccc(C(=O)/C=C(\O)C(=O)OC(C)C)cc2)c1-c1ccccc1 |  |  | EC50 [3]: 80.6 µM; CC50 at 120 h [4]: > 100 µM; CC50 at 120 h [5]: 25.3 µM; CC50 at 120 h [6]: > 100 µM
CCOC(=O)c1c(-c2ccccc2)nc(SCc2ccc(C(=O)/C=C(\O)C(=O)O)cc2)nc1-c1ccc(F)cc1 | 22 | 2.8 | 
CCOC(=O)c1c(-c2ccccc2)nc(SCc2ccc(C(=O)/C=C(\O)C(=O)O)cc2)nc1-c1ccc(OC)cc1 | 23 | 1.2 | 
CCOC(=O)c1c(-c2ccccc2)nc(=O)n(Cc2ccc(C(=O)/C=C(\O)C(=O)O)cc2)c1-c1ccccc1 | 18.4 | 2 | 
CCOC(=O)c1c(Cc2ccccc2)nc(=O)n(Cc2ccc(C(=O)/C=C(\O)C(=O)OC(C)C)cc2)c1C |  |  | EC50 [3]: 17.2 µM; CC50 (PBMC): 77 µM; CC50 (CCRF-CEM): 7.3 µM; CC50 (Vero): 32.9 µM
CCOC(=O)c1c(-c2ccc(F)cc2)nc(=O)n(Cc2ccc(C(=O)/C=C(\O)C(=O)O)cc2)c1C | 17.4 | 1.3 | 
CCOC(=O)c1c(-c2ccccc2)nc(=O)n(Cc2ccc(C(=O)/C=C(\O)C(=O)O)cc2)c1C(C)C | 37.5 | 2.3 | 
CCOC(=O)c1c(-c2ccccc2)nc(SCc2ccc(C(=O)/C=C(\O)C(=O)O)cc2)nc1-c1ccccc1 | 30 | 6.1 | 
CCOC(=O)c1c(CC)nc(SCc2ccc(C(=O)/C=C(\O)C(=O)O)cc2)nc1-c1ccc(OC)cc1 | 30.7 | 2.27 | 
CCOC(=O)c1c(CC)nc(SCc2ccc(C(=O)/C=C(\O)C(=O)O)cc2)nc1-c1ccc(F)cc1 | 29.3 | 0.92 | 
CCOC(=O)c1c(-c2ccc(OC)cc2)nc(=O)n(Cc2ccc(C(=O)/C=C(\O)C(=O)O)cc2)c1CC | 72 | 5.6 | 
CCOC(=O)c1c(CC)nc(SCc2ccc(C(=O)/C=C(\O)C(=O)O)cc2)nc1-c1ccccc1 | 21.1 | 2.23 | 
CCOC(=O)c1c(-c2ccc(F)cc2)nc(=O)n(Cc2ccc(C(=O)/C=C(\O)C(=O)O)cc2)c1CC | 35 | 1.1 | 
CCOC(=O)c1c(-c2cc(C)cc(C)c2)nc(=O)n(Cc2ccc(C(=O)/C=C(\O)C(=O)O)cc2)c1-c1ccccc1 | 16.3 | 1.3 | 
CCOC(=O)c1c(-c2ccccc2)nc(=O)n(Cc2ccc(C(=O)/C=C(\O)C(=O)O)cc2)c1CC | 19.1 | 0.64 | 
CCOC(=O)c1c(-c2ccc(OC)cc2)nc(=O)n(Cc2ccc(C(=O)/C=C(\O)C(=O)O)cc2)c1-c1ccccc1 | 17.2 | 1.9 | 
CCOC(=O)c1c(Cc2ccccc2)nc(=O)n(Cc2ccc(C(=O)/C=C(\O)C(=O)O)cc2)c1C | 16.9 | 0.19 | 
CCOC(=O)c1c(CC)nc(SCc2ccc(C(=O)/C=C(\O)C(=O)OC(C)C)cc2)nc1-c1ccc(F)cc1 |  |  | EC50 [3]: 25.6 µM; CC50 (PBMC): 43.2 µM; CC50 (CCRF-CEM): 5.2 µM; CC50 (Vero): 39.5 µM
CCOC(=O)c1c(-c2ccccc2)nc(=O)n(Cc2ccc(Cc3cccc(C(=O)/C=C(\O)C(=O)OC(C)C)c3)cc2)c1CC |  |  | EC50 [3]: 36.8 µM; CC50 at 120 h [4]: 47.6 µM; CC50 at 120 h [5]: 8.9 µM; CC50 at 120 h [6]: > 100 µM
CCOC(=O)c1c(-c2ccccc2)nc(=O)n(Cc2ccc(C(=O)/C=C(\O)C(=O)OC(C)C)cc2)c1CC |  |  | EC50 [3]: > 100 µM; CC50 (PBMC): > 100 µM; CC50 (CCRF-CEM): 21.4 µM; CC50 (Vero): > 100 µM
CCOC(=O)c1c(-c2ccc(OC)cc2)nc(=O)n(Cc2ccc(C(=O)/C=C(\O)C(=O)O)cc2)c1C(C)C | 19.2 | 3.3 | 
Cc1cn([C@H]2C[C@H](N=[N+]=[N-])[C@@H](CO)O2)c(=O)[nH]c1=O [ZIDOVUDINE] |  |  | CC50 at 120 h [4]: > 100 µM; CC50 (CCRF-CEM): 56.1 µM; CC50 (Vero): 39.5 µM

Source: ChEMBL document CHEMBL3734651, “Synthesis of dihydropyrimidine α,γ-diketobutanoic acid derivatives targeting HIV integrase” (Eur J Med Chem, 2015)
